Experiments:
[1] = target: Delta-type opioid receptor (Homo sapiens, UniProt P41143); assay: Displacement of [3H]DADLE from delta opioid receptor (unknown origin)
How it was run: (§1)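 Competition radioligand binding. Ki was determined against [3H]DAMGO for MOR, [3H]DADLE for DOR and […] for KOR. Values are the mean of three experiments, each run in duplicate.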

[2] = species on record: Homo sapiens; assay: Selectivity ratio of Ki for mu opioid receptor (unknown origin) to Ki for kappa opioid receptor (unknown origin)
[3] = target: T1, Kappa-type opioid receptor (Homo sapiens, UniProt P41145); assay: Displacement of [3H]U69593 from kappa opioid receptor (unknown origin); how it was run: as §1
[4] = species on record: Homo sapiens; assay: Selectivity ratio of Ki for delta opioid receptor (unknown origin) to Ki for kappa opioid receptor (unknown origin)
[5] = target: Mu-type opioid receptor (Homo sapiens, UniProt P35372); assay: Displacement of [3H]DAMGO from mu opioid receptor (unknown origin); how it was run: as §1
[6] = target: T1, Kappa-type opioid receptor; assay: Agonist activity at kappa opioid receptor in human HEK293 cells assessed as stimulation of Galphai signaling by cAMP assay; format: functional, cell-based
How it was run: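 Live HEK293 cells carrying the cAMP biosensor GloSensor-22F. Galphai activation through KOR was read from the cAMP signal. EC50 reported as mean ± SD.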

T1 sequence (P41145 whole entry): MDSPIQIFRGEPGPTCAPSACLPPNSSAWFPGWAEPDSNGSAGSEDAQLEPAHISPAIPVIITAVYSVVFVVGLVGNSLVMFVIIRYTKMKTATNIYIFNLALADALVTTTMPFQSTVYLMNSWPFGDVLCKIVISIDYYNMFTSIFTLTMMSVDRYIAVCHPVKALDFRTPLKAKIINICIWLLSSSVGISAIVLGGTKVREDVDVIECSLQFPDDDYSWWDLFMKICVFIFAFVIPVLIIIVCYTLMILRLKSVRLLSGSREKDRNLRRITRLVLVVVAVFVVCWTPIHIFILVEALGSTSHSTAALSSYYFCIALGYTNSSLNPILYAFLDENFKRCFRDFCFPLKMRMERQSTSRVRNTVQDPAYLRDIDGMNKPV
Chain of Delta-type opioid receptor (P41143 whole entry): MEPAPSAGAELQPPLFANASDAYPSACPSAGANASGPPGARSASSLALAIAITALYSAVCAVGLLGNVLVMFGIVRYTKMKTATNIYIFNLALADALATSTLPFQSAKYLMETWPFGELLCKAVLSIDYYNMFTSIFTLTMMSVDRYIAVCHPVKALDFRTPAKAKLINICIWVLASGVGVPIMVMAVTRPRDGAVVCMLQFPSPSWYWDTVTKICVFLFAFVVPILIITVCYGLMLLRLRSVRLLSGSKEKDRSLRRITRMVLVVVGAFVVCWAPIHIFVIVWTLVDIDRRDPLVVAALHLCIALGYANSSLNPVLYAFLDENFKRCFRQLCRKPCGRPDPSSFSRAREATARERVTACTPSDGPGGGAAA
Chain of Mu-type opioid receptor (P35372 whole entry): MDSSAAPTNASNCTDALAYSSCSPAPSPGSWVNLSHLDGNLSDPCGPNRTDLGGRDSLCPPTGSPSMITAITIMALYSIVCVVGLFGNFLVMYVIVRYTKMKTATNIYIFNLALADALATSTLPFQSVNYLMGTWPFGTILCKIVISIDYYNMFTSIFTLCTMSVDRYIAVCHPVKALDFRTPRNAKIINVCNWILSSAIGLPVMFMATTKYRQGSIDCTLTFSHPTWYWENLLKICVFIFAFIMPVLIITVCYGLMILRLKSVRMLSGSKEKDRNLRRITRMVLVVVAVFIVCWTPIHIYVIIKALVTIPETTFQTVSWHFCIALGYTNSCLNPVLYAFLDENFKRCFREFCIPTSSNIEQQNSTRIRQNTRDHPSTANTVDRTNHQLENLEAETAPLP

## COC(=O)[C@@H]1C[C@H](OC(=O)CCCC(=O)O)C(=O)[C@H]2[C@@]1(C)CC[C@H]1C(=O)O[C@H](c3ccoc3)C[C@]21C
[1]
  Ki: > 10 µM
[2]
  Ratio Ki: 17
[3]
  Ki: 0.263 µM
[4]
  Ratio Ki: > 38
[5]
  Ki: 4.57 µM

## COC(=O)/C=C/C(=O)O[C@H]1C[C@@H](C(=O)OC)[C@]2(C)CC[C@H]3C(=O)O[C@H](c4ccoc4)C[C@]3(C)[C@H]2C1=O
[1]
  Ki: > 10 µM
[2]
  Ratio Ki: 18
[3]
  Ki: 0.039 µM
[6]
  EC50: 0.07 µM
[4]
  Ratio Ki: > 256
[5]
  Ki: 0.711 µM

## COC(=O)[C@@H]1C[C@H](OC(=O)CCC(=O)O)C(=O)[C@H]2[C@@]1(C)CC[C@H]1C(=O)O[C@H](c3ccoc3)C[C@]21C
[1]
  Ki: > 10 µM
[3]
  Ki: 4.07 µM
[5]
  Ki: > 10 µM

## CCOC(=O)CCC(=O)O[C@H]1C[C@@H](C(=O)OC)[C@]2(C)CC[C@H]3C(=O)O[C@H](c4ccoc4)C[C@]3(C)[C@H]2C1=O
[1]
  Ki: > 10 µM
[3]
  Ki: 0.437 µM
[4]
  Ratio Ki: > 23
[5]
  Ki: > 10 µM

## COC(=O)CCC(=O)O[C@H]1C[C@@H](C(=O)OC)[C@]2(C)CC[C@H]3C(=O)O[C@H](c4ccoc4)C[C@]3(C)[C@H]2C1=O
[1]
  Ki: > 10 µM
[3]
  Ki: 0.036 µM
[6]
  EC50: 0.855 µM
[4]
  Ratio Ki: > 277
[5]
  Ki: > 10 µM

## COC(=O)[C@@H]1C[C@H](OC(=O)CC(=O)OC(C)(C)C)C(=O)[C@H]2[C@@]1(C)CC[C@H]1C(=O)O[C@H](c3ccoc3)C[C@]21C
[1]
  Ki: > 10 µM
[3]
  Ki: 0.148 µM
[4]
  Ratio Ki: > 67
[5]
  Ki: > 10 µM

## CCOC(=O)CC(=O)O[C@H]1C[C@@H](C(=O)OC)[C@]2(C)CC[C@H]3C(=O)O[C@H](c4ccoc4)C[C@]3(C)[C@H]2C1=O [ETHYLSALVINORINB-2-O-MALONATE]
[1]
  Ki: > 10 µM
[3]
  Ki: 0.021 µM
[6]
  EC50: 0.052 µM
[4]
  Ratio Ki: > 476
[5]
  Ki: > 10 µM

## COC(=O)CCCCC(=O)O[C@H]1C[C@@H](C(=O)OC)[C@]2(C)CC[C@H]3C(=O)O[C@H](c4ccoc4)C[C@]3(C)[C@H]2C1=O
[1]
  Ki: > 10 µM
[3]
  Ki: 0.575 µM
[4]
  Ratio Ki: > 17
[5]
  Ki: > 10 µM

## COC(=O)[C@@H]1C[C@H](OC(=O)/C=C\C(=O)O)C(=O)[C@H]2[C@@]1(C)CC[C@H]1C(=O)O[C@H](c3ccoc3)C[C@]21C
[1]
  Ki: > 10 µM
[2]
  Ratio Ki: 1
[3]
  Ki: > 10 µM
[4]
  Ratio Ki: 1
[5]
  Ki: > 10 µM

## COC(=O)CC(=O)O[C@H]1C[C@@H](C(=O)OC)[C@]2(C)CC[C@H]3C(=O)O[C@H](c4ccoc4)C[C@]3(C)[C@H]2C1=O
[1]
  Ki: 4.32 µM
[3]
  Ki: 0.002 µM
[6]
  EC50: 0.137 µM
[4]
  Ratio Ki: 2160
[5]
  Ki: > 10 µM

## COC(=O)[C@@H]1C[C@H](OC(=O)c2ccccc2C(=O)O)C(=O)[C@H]2[C@@]1(C)CC[C@H]1C(=O)O[C@H](c3ccoc3)C[C@]21C
[1]
  Ki: > 10 µM
[3]
  Ki: 2.29 µM
[4]
  Ratio Ki: > 4
[5]
  Ki: > 10 µM

## COC(=O)[C@@H]1C[C@H](OC(=O)CSC#N)C(=O)[C@H]2[C@@]1(C)CC[C@H]1C(=O)O[C@H](c3ccoc3)C[C@]21C [22-THIOCYANATOSALVINORIN A]
[1]
  Ki: > 10 µM
[5]
  Ki: > 10 µM

## COC(=O)CCCC(=O)O[C@H]1C[C@@H](C(=O)OC)[C@]2(C)CC[C@H]3C(=O)O[C@H](c4ccoc4)C[C@]3(C)[C@H]2C1=O
[1]
  Ki: > 10 µM
[2]
  Ratio Ki: 16
[3]
  Ki: 0.302 µM
[4]
  Ratio Ki: > 33
[5]
  Ki: 5.01 µM

## CCOC(=O)/C=C/C(=O)O[C@H]1C[C@@H](C(=O)OC)[C@]2(C)CC[C@H]3C(=O)O[C@H](c4ccoc4)C[C@]3(C)[C@H]2C1=O
[1]
  Ki: > 10 µM
[2]
  Ratio Ki: 2
[3]
  Ki: 0.427 µM
[4]
  Ratio Ki: > 23
[5]
  Ki: 0.724 µM

## COC(=O)[C@@H]1C[C@H](O)C(=O)[C@H]2[C@@]1(C)CC[C@H]1C(=O)O[C@H](c3ccoc3)C[C@]21C [SALVINORIN B]
[1]
  Ki: > 10 µM
[5]
  Ki: > 10 µM

Source: ChEMBL document CHEMBL2380279 (Bioorg Med Chem Lett, 2013)
